Published values collected from several papers.
Target: Platelet-derived growth factor receptor alpha (PDGFRA, Homo sapiens, UniProt P16234)

SMILES | observed | technique | concentration | remaining binding [%]
FC(F)(F)Oc1cccc(-c2cnc3ccc(-c4ccncc4)nn23)c1 | cell-free assay | competition with immobilised ligand | 5 µM | 22
CN(CCCC(F)(F)F)c1nccc(-c2cnn3ncccc23)n1 | binding |  | 1 µM | 100
CNC(=O)[C@@H]1CC[C@@H](n2c(-c3ccc4cnccc4c3)nc3ccc(C(=O)NCc4cccc(C(N)=O)c4)cc32)C1 | binding | competition with immobilised ligand | 1 µM | 100
O=C(NCCCN1CCOCC1)c1ccc(Nc2nccc(-c3cc4ccccc4s3)n2)cc1 | binding | competition with immobilised ligand | 1 µM | 64
CN(c1nccc(-c2cnn3ncccc23)n1)C1CC1 | binding |  | 1 µM | 100
C[C@H](c1cccc(C#N)c1)n1cc(Cl)cc(C(N)=O)c1=N | cell-free assay | competition with immobilised ligand | 1 µM | 94
CCN1CCN(Cc2ccc(C(=O)Nc3ccc(C)c(Oc4ccc5c(c4)CC(=O)N5)c3)cc2C(F)(F)F)CC1 | binding | competition with immobilised ligand | 1 µM | 100
CCOCCn1cc(C(=O)Nc2ccc(-n3nc(-c4cccnc4)cc3C(F)(F)F)cn2)ccc1=O | cell-free assay | competition with immobilised ligand | 1 µM | 68
CC1CCCN1c1nccc(-c2cnn3ncccc23)n1 (stereo not shown) | binding |  | 1 µM | 94
O=C(NCC1CCOCC1)c1n[nH]cc1NC(=O)c1c(F)cccc1F | binding | competition with immobilised ligand | 1 µM | 84
F[C@@H]1CCN(c2nccc(-c3cnn4ncccc34)n2)C1 | binding |  | 1 µM | 100
CS(=O)(=O)c1cc(C2(NC(=O)c3cncc4c3cnn4-c3ccc(F)cc3)CC2)ccn1 | cell-free assay | competition with immobilised ligand | 1 µM | 90
N[C@@H]1CCN(c2nccc(-c3cnn4ncccc34)n2)C1 | binding |  | 1 µM | 100
c1cncc(-c2cccc(Nc3nccc(NC4CCCCC4)n3)c2)c1 | binding | competition with immobilised ligand | 10 µM | 11
CSc1cccnc1N1CCN(Cc2nc3ccccc3[nH]2)CC1 | cell-free assay | competition with immobilised ligand | 1 µM | 89
O=C(NCCCN1CCOCC1)c1ccc(Nc2ncc(Cl)c(-c3ccc(Cl)s3)n2)cc1 | binding | competition with immobilised ligand | 1 µM | 10
C[C@@H]1CN(c2ccc3ncc(-c4ccc5[nH]nc(C6CC6)c5c4)n3n2)C[C@H](C)O1 | binding | competition with immobilised ligand | 50 nM | 81
COc1ccc2c(c1)O[C@@H](c1ccc(OC)c(OC)c1)C[C@H]2NC(=O)C1(c2ccc3c(c2)OC(F)(F)O3)CC1 | cell-free assay | competition with immobilised ligand | 1 µM | 78
C[C@@H](c1ccc(-n2cnc3c(N)ncnc32)cc1)N1CCc2nn(C)c(Cc3ccccc3)c2C1=O | binding | competition with immobilised ligand | 0.1 µM | 20
COCCOc1nc(-c2ccc(Cl)nc2)nc2c1CN(C(=O)c1ncn3ccccc13)CC2 | cell-free assay | competition with immobilised ligand | 0.1 µM | 100
O=C(c1ccc(Nc2nccc(-c3cc4ccccc4s3)n2)cc1)N1CCC(N2CCCC2)CC1 | binding | competition with immobilised ligand | 1 µM | 52
COc1cccc(CNC(=O)c2nc3scc(COCc4ccc(C(=O)O)cc4)c3c(=O)[nH]2)c1 | cell-free assay | competition with immobilised ligand | 1 µM | 56.3
COc1cnc(Nc2cccc(S(N)(=O)=O)c2)nc1N1CCN(c2ccccc2)C(=O)C1 | binding | competition with immobilised ligand | 1 µM | 82
C[C@H]1CCN(c2nccc(-c3cnn4ncccc34)n2)C1 | binding |  | 1 µM | 83
Cn1cc(Cl)c2c(Oc3c(F)cc(Nc4cc(Cl)nc(N)n4)cc3F)ccnc21 | cell-free assay | competition with immobilised ligand | 0.1 µM | 98
